PTEN del growth: suppresses growth of cells with PTEN deletion; HCT116 PTEN-null viability, CellTiter-Glo, 60 h; active compounds read low; viability, % at 10 µM; 140,000 compounds, 1.2% hits; AID 827;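 active = viability at or below a set limit, 4 SD under the median of all tested compounds, cut at about 3.7% in these data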;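 note: PTEN knockout HCT116 line with beta catenin targeted HCT116 as companion control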
H69AR inhibit: growth inhibitors of human H69AR lung tumor cells. 85,000 compounds, 6% hits. AID 598. H69AR lung tumor viability, ATP luminescence, 72 h; active compounds read low. viability, % at 10 µM;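 active = viability at or below 40%; inactive = viability above 40%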;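 note: multidrug resistant small cell line overexpressing MRP-1 efflux transporter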
HUVEC prolif 384: human endothelial cell proliferation inhibition. HUVEC proliferation, CellTiter-Glo luminescence, 72 h; active compounds read low. viability, % at 10 µM (by protocol). 86,000 compounds, 1.1% hits. AID 648;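 active = viability at or below 30%; inactive = viability above 30%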
bCat KO growth: beta-catenin-lacking colon tumor cell growth suppression; HCT116 beta-catenin knockout viability, CellTiter-Glo, 60 h; active compounds read low; viability, % at 10 µM; 140,000 compounds, 1.5% hits; AID 818;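 active = viability at or under a set limit, the compound median less 4 SD, cut at about 6% in these data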
Lung fibro prol: blocks proliferation of human lung fibroblasts; viability, % at 10 µM; AID 719; 85,000 compounds, 1.1% hits; LL 47 human lung fibroblast viability, ATP luminescence; active compounds read low;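 active = viability at or below 50% in the single dose screen; inactive = viability above 50%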;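 note: compound exposure lasted 72 h before the ATP readout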
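material = human LL 47 lung fibroblast cells | dosing = compounds added from tenfold dosing solution, 0.1% DMSO final | timing = overnight cell rest, 72 h compound treatment at 37 °C | measured by = CellTiter-Glo luminescence measuring cellular ATP | evaluation = % viability versus median cells-only luminescence | control set = cell-only wells, no compound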
Large screens that a line does not name were inactive. Shown is part of a subset that was picked to be rich in hits.

CC(=O)SC(C[N+](=O)[O-])c1cn(C(C)=O)c2ccccc12 (centres undefined)	H69AR inhibit 2.3, Lung fibro prol 2.6
CCOC(=O)c1c(C)c(C(=O)Nc2ccccc2)c(C)n1CC	none
O=C(Nc1nc(NC(=O)c2ccco2)n(-c2ccccc2)n1)c1ccccc1	H69AR inhibit 1.4, Lung fibro prol 34.7
CCOc1cc(-c2cc(-c3ccc(C)o3)nc(N)c2C#N)ccc1O	H69AR inhibit 12
O=c1cc(-c2ccccc2)nc(N2CCN(Cc3ccccc3)CC2)[nH]1	none
O=C(Oc1cccc2cccnc12)c1ccco1	PTEN del growth 1.8, H69AR inhibit 1.5, bCat KO growth 3.0, Lung fibro prol 5.2
O=C(Nc1ccccc1)c1ccc(NCc2ccco2)c(S(=O)(=O)N2CCOCC2)c1	H69AR inhibit 39
CC(C)(C)C(=O)/C(=C\c1ccc([N+](=O)[O-])cc1)n1cncn1	PTEN del growth 1.6, HUVEC prolif 384 2.1, bCat KO growth 1.4, Lung fibro prol 2.1
COc1cc(/C=N/O)cc(Br)c1OCc1ccc(Cl)cc1	none (no result: H69AR inhibit, HUVEC prolif 384, Lung fibro prol)
O=C(/C=C/c1c(Cl)cccc1Cl)n1cccn1	H69AR inhibit 26
CC(=O)Nc1cccc(NS(=O)(=O)c2cccc3nsnc23)c1	none
Cc1[nH]nc2c1C(c1ccc(-c3ccc(Cl)cc3)o1)C(C#N)=C(N)O2 (centres undefined)	PTEN del growth 0.7, bCat KO growth 1.3 (no result: H69AR inhibit, HUVEC prolif 384, Lung fibro prol)
CCN1CCCC1CNC(=O)c1cc2c(-c3cccc(OC)c3)nn(C)c2s1 (centres undefined)	bCat KO growth 2.6
O=C(Oc1ccccc1)c1cccc2cccnc12	PTEN del growth 1.7, H69AR inhibit 0.8, bCat KO growth 3.3, Lung fibro prol 35.6
CCn1cc(C(=O)NCc2ccco2)c(=O)c2cc(S(=O)(=O)N3CCC(C)CC3)ccc21	none
Cc1ccc(C)c(N2CCN(c3nnnn3-c3ccccc3)CC2)c1	H69AR inhibit 20
O=C(C1CCCN(S(=O)(=O)c2cccc3nonc23)C1)N1CCN(c2ccccc2)CC1 (centres undefined)	none
CN(C)S(=O)(=O)N1CCN(c2ccccc2)CC1	none
CCOc1ccccc1C1NC(=O)NC(C)=C1C(=O)OC1CCCC1C (centres undefined)	none
COC(=O)CSC1=C(C#N)C(c2ccccc2)CC(=O)N1 (centres undefined)	none
Cc1[nH]c2ccccc2c1CN1CCc2ccccc2C1	PTEN del growth 2.7, H69AR inhibit 35.3, bCat KO growth 2.2
COCCn1nnnc1C(C(C)C)N(Cc1cccnc1)Cc1cc2cc(OC)ccc2[nH]c1=O (centres undefined)	none
CCOC(=O)N1CCC(NC(=O)c2cnn3c2NC(c2ccco2)CC3C(F)(F)F)CC1 (centres undefined)	none (no result: H69AR inhibit)
COc1ccc(-c2nnc(SCC(=O)c3[nH]c(C)c(C(C)=O)c3C)o2)cc1	H69AR inhibit 5.3
COc1ccc(-c2c3c(=O)n(C)c(=O)n(C)c3cn2N2CCOCC2)cc1	none (no result: H69AR inhibit, HUVEC prolif 384, Lung fibro prol)
c1ccc(-c2oc3ncnc(NCCCn4ccnc4)c3c2-c2ccccc2)cc1	H69AR inhibit 29
CCOC(=O)c1sc2nc(CC(=O)OC)nc(NCc3ccco3)c2c1C	none
Cc1cc2nc(C3CCN(Cc4nnnn4Cc4cccs4)CC3)[nH]c2cc1C	H69AR inhibit 15
Oc1ccc(-c2nc3c4c(ncn3n2)-c2ccccc2CC42CCCC2)cc1	PTEN del growth 2.6, bCat KO growth 3.0 (no result: H69AR inhibit, HUVEC prolif 384, Lung fibro prol)
O=S(=O)(/N=C(/Sc1ccccc1)c1ccccc1)c1ccccc1	H69AR inhibit 26
CC(C)(C)c1nnc2sc(SCC(=O)N3CCCc4ccccc43)nn2c1=O	H69AR inhibit 17
Cc1nn(CC2CCCCC2)c(N)c1-c1ccccc1	none
COc1ccc(NC(=O)Cn2nnc(-c3ccccc3F)n2)cc1Cl	none
CC1Cc2cc(-c3csc(NC(=O)Cc4cccs4)n3)ccc2N1S(C)(=O)=O (centres undefined)	bCat KO growth 5.6
O=C(CN1CCOCC1)N1CCN(S(=O)(=O)c2ccccc2)C1c1ccccc1 (centres undefined)	none
CN1CCN(C(=O)C2(NC(=O)Nc3ccccc3Cl)CCCCC2)CC1	none
Cc1cccc(C)c1NC(=O)C1c2ccccc2Oc2ccccc21	none (no result: H69AR inhibit, HUVEC prolif 384, Lung fibro prol)
CCOC(=O)Nc1ccc(C)cc1Br	PTEN del growth 0.2, bCat KO growth 0.4
COc1cc(Cn2c(-c3nonc3N)nc3ccccc32)ccc1C	H69AR inhibit 18, Lung fibro prol 48
CC(CCc1ccccc1)NC(=O)C1CCN(c2nnc(-n3cccc3)s2)CC1 (centres undefined)	none
Cc1nn(-c2ccccc2)c(Cl)c1/C=N/NS(=O)(=O)c1ccc(Br)cc1	none (no result: H69AR inhibit, HUVEC prolif 384, Lung fibro prol)
Cc1cc(NC(=O)CCCS(=O)(=O)c2nc(-c3cccs3)cc(C(F)(F)F)n2)no1	PTEN del growth 3.3 (no result: H69AR inhibit, HUVEC prolif 384, Lung fibro prol)
NN1C(=O)c2cccc3c(C(=O)O)ccc(c23)C1=O	none (no result: H69AR inhibit, HUVEC prolif 384, Lung fibro prol)
Cc1ccc(C(=O)O)c(C(=O)Nc2nc(C)cs2)c1	none
O=C(NCCc1ccccc1)Nc1cccc(Cl)c1	none (no result: H69AR inhibit, HUVEC prolif 384, Lung fibro prol)
CCn1c(=N)n(CC(=O)c2cccc([N+](=O)[O-])c2)c2ccccc21	none (no result: H69AR inhibit, HUVEC prolif 384, Lung fibro prol)
Cn1c(NCCCO)nc2ccccc21	none
N#CC(C#N)=C1C=CC=CN1/C(=C\c1ccco1)C(=O)c1ccc(Cl)cc1	PTEN del growth 2.2, bCat KO growth 2.4 (no result: H69AR inhibit, HUVEC prolif 384, Lung fibro prol)
Cc1cc(Nc2ccccc2)nc(NCc2ccccc2)n1	none (no result: H69AR inhibit, HUVEC prolif 384, Lung fibro prol)
Cc1ccc2[nH]c3c(c2c1)CCC3=O	none
O=C(NCc1ccco1)c1cnn2c(C(F)F)cc(-c3ccccc3)nc12	none
O=C(/C=C/Nc1cccc(O)c1)c1ccccc1	none
O=S(=O)(c1ccc(N2CCCC2c2nc3ccccc3s2)nc1)N1CCOCC1 (centres undefined)	H69AR inhibit 22.6
CC1(C)OC(=O)N(CCc2ccccc2)C1(C)O (centres undefined)	none (no result: Lung fibro prol)
O=C1c2cccc3c([N+](=O)[O-])ccc(c23)C(=O)N1c1nccs1	PTEN del growth 1.5, H69AR inhibit 0.8, HUVEC prolif 384 2.0, bCat KO growth 1.5, Lung fibro prol 23.4
COc1cc2cc(C(c3nnnn3C3CCCC3)N3CCc4ccccc43)c(=O)[nH]c2cc1OC (centres undefined)	H69AR inhibit 31, Lung fibro prol 36
O=C(/C(=C\c1ccccc1)c1nc2ccccc2[nH]1)c1ccc(Cl)cc1	PTEN del growth 1.9, bCat KO growth 2.2 (no result: H69AR inhibit, HUVEC prolif 384, Lung fibro prol)
O=S(=O)(c1cccc(C(F)(F)F)c1)N(CCCN1CCOCC1)Cc1cccs1	none
CC(=O)/C=C/n1c(=S)oc2ccccc21	bCat KO growth 5.3 (no result: H69AR inhibit, HUVEC prolif 384, Lung fibro prol)
Cc1ccc(-c2cc(-c3ccc4c(c3)OCO4)c(C#N)c(N)n2)o1	H69AR inhibit 19
COCCSc1nnc(NC(=O)Cc2ccccc2OC)s1	none
N=c1c(-c2nc3ccccc3[nH]2)cc(C(=O)c2cccs2)nn1-c1ccccc1	H69AR inhibit 5.4
CCc1cc2c(=O)c(-c3nc4ccccc4n3C)c(C)oc2c(CN2CCN(CCO)CC2)c1O	none (no result: H69AR inhibit, HUVEC prolif 384, Lung fibro prol)
COc1ccccc1CCNCc1ccc(OC)c(OCc2ccccc2)c1	none (no result: H69AR inhibit, HUVEC prolif 384, Lung fibro prol)
Cc1onc(-c2ccccc2)c1C(=O)Nc1sc2c(c1C(N)=O)CCC2	H69AR inhibit 34
CN(C)S(=O)(=O)N(CC(=O)N1CCOCC1)c1ccccc1	none
COc1cccc(CNCCc2c[nH]c3ccccc23)c1OCc1ccccc1	bCat KO growth 5.1 (no result: H69AR inhibit, HUVEC prolif 384, Lung fibro prol)

High-throughput results as filed in PubChem.
